Data from publication PMC3751419 (Dalton transactions (Cambridge, England : 2003), 2013).

Experiments:
[1] = test system: platinum-resistant colorectal tumours; conditions: cited from earlier work
[2] = test system: metastases of solid tumours; conditions: cited from earlier work
[3] = test system: cisplatin-resistant ovarian and testicular cancer cell lines; conditions: cited from earlier work
A431 carcinoma cells = assay: Dark and light toxicity with a 740 nm LED lamp, phase contrast images; type: cell-based, human
[4] = Stability in aqueous media by ESR and 51V NMR spectroscopy; type: physicochemical
How it was run: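 A 50 mM DMSO stock was diluted to 4.0 mM in DI water (pH 7.19) and kept in subdued light at room temperature. ESR spectra were recorded at room temperature immediately and at 24, 48 and 72 h. 51V NMR spectra of the 4.0 mM solutions were taken at 0, 24, 48 and 72 h and at seven days. Control: 4.0 mM NaVO3, pH 7.19.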

HFF cells = assay: Dark and light toxicity with a 740 nm LED lamp, phase contrast images; type: cell-based, human; conditions: for light enhancement of cytopathic effect compared to dark toxicity, HFF: 740 nm red light 60 minutes, then 24 hours dark
[5] = test system: murine embryonic fibroblasts; conditions: room-light or red-light exposure; cited from earlier work
fibrosarcoma cells = conditions: room-light or red-light exposure; cited from earlier work
[6] = test system: amelanotic malignant melanoma cells; assay: Dark and light toxicity with a 60 W tungsten lamp, phase contrast images; type: cell-based, human
How it was run: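 ATCC amelanotic melanoma line (from a person) grown at 37 °C, 5% CO2 in high-glucose DMEM with 10% FBS, 0.5% pen-strep, 1% glutamine and 1% non-essential amino acids. 10^5 cells/well seeded; after 24 h, medium swapped for test compound at 5 or 20 µM. After 24 h, cells irradiated 30 min with a 60 W tungsten lamp or kept dark. Phase-contrast images at 10x taken 3 h later. Untreated cells served as control.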

[7] = 4.0 mM in water, pH 7.19, room temperature, day seven

**Q.** For `[Cl-].[Cl-].[Cl-].[Cl-].[Ru+3].c1ccc2[nH][nH+]cc2c1.c1ccc2[nH]ncc2c1.c1ccc2[nH]ncc2c1` [KP1019], which “activity against platinum-resistant colorectal tumours” value [1] is on record?
**A.** excellent activity

**Q.** With `CS(C)=O.[Cl-].[Cl-].[Cl-].[Cl-].[Ru+3].c1c[nH+]c[nH]1.c1c[nH]cn1` [NAMI-A] as the compound, how does the “activity against development and growth of metastases of solid tumours” value [2] read?
**A.** particularly active

**Q.** With `Cc1ccnc2c1ccc1c(C)ccnc12.Cc1ccnc2c1ccc1c(C)ccnc12.O=S(=O)([O-])[O-].[O]=[V+2]` [metvan, bis(4,7-dimethyl-1,10-phenanthroline)sulfatooxovanadium(IV)] as the compound, how does the “effectiveness against cisplatin-resistant ovarian and testicular cancer cell lines” value [3] read?
**A.** highly effective

**Q.** For [Ru(pbt)2(phen2DTT)VO(sal-L-tryp)]Cl2, which “changes in cell morphology of A431 cells” value (A431 carcinoma cells; 5 μM, dark and light exposure) is on record?
**A.** only slight changes in cell morphology

**Q.** And the “cytopathic effect on A431 cells” value (A431 carcinoma cells; 20 μM)?
**A.** anticancer cytopathic effect

**Q.** What about the “light enhancement of cancer cell death compared to [Ru(pbt)2(tpphz)VO(sal-L-tryp)]Cl2 treated cells” value (A431 carcinoma cells; 740 nm light, A431) of the same compound?
**A.** more pronounced light enhancement of cancer cell death

**Q.** And the “light enhancement of cytopathic effect compared to dark toxicity, A431” value (A431 carcinoma cells; 740 nm red light 60 minutes, then 24 hours dark)?
**A.** light enhanced cytopathic effects

**Q.** What about the “change in intensity of ESR spectra” value ([4]; 4.0 mM in water, pH 7.19, room temperature, 0, 24, 48, and 72 hours) of the same compound?
**A.** no decrease in intensity

**Q.** And the “vanadium(V) species by 51V NMR” value [4, 7]?
**A.** a weak, broad peak at −543 ppm

**Q.** What about the “vanadium(V) species by 51V NMR” value ([4]; 4.0 mM in water, pH 7.19, room temperature, up to 72 hours) of the same compound?
**A.** absence of any vanadium(V) species

**Q.** What about the “stability in aqueous media (oxidation of vanadium(IV) centre)” value ([4]; standing at room temperature, pH 7.19) of the same compound?
**A.** considerable stability

**Q.** And the “changes in morphology of HFF cells” value (HFF cells; 5 μM and 20 μM, dark and light exposure)?
**A.** only minor changes in morphology

**Q.** What about the “light enhancement of cytopathic effect compared to dark toxicity, HFF” value (HFF cells) of the same compound?
**A.** no effect

**Q.** What does the source list for [Ru(pbt)2(tpphz)VO(sal-L-tryp)]Cl2?
**A.** vanadium(V) species by 51V NMR [4, 7]: a weak, broad peak at −543 ppm; light enhancement of cytopathic effect compared to dark toxicity, HFF (HFF cells): no effect

**Q.** With “sodium diaqua-4,4',4”,4”'tetrasulfophthalocyaninecobaltate(II) [Na4[Co(tspc)(H2O)2]]” as the compound, how does the cytotoxic activity [5] read?
**A.** no cytotoxic activity

**Q.** And the cytotoxic activity (fibrosarcoma cells)?
**A.** no cytotoxic activity

**Q.** And the “apoptosis of melanoma cells, dark” value ([6]; 5.0 and 20.0 μM, incubated in the dark one day)?
**A.** do not show significant apoptosis

**Q.** And the “impact on melanoma cells under illumination” value ([6]; 5 or 20 μM, 60 W tungsten lamp 30 minutes)?
**A.** no impact
